In ChEMBL document CHEMBL1125195, “Novel compounds possessing potent cAMP and cGMP phosphodiesterase inhibitory activity. Synthesis and cardiovascular effects of a series of imidazo[1,2-a]quinoxalinones and imidazo[1,5-a]quinoxalinones and their aza analogues” (J Med Chem, 1991):
Active and inactive are the calls of the source. No cut-off for these calls is given here.

Legend:
Canis familiaris [1] = organism: Canis familiaris; experiment: In vitro vascular relaxation in canine mesenteric veins precontracted with phenylephrine.; type: functional; settings: Canis lupus familiaris, Mesenteric vein
Method in brief: (§1)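 Isolated vessels in warm PSS. Arteries constricted with prostaglandin F2α, veins with phenylephrine. Cumulative drug challenges, each added after relaxation plateaued. Delta force is expressed as % of agonist actual force (total minus basal) and as % of maximal relaxation. EC50 is found by linear interpolation between the points bracketing 50% relaxation. Afterwards tissues were rinsed every 10 min, reconstricted, and challenged with acetylcholine (arteries) or thrombin (veins).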

[2] = In vitro increase in contractile force in ferret papillary muscle strips.; type: functional, Mustela putorius furo, Muscle tissue
Method in brief: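 Ferret papillary muscle; value is drug concentration (μM) giving a 20% rise in contractile force. Mean of at least two determinations, ranges within ±10%. Inotropic effect also tested with 1 μM propranolol co-administered. NR means not reached at 100 μM.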

Canis familiaris [3] = organism: Canis familiaris; experiment: In vitro vascular relaxation in canine coronary arteries precontracted with prostaglandin F2alpha.; type: functional; settings: Canis lupus familiaris; method in brief: as §1
[4] = Inhibition of crude cGMP phosphodiesterase from canine thoracic aorta; type: tissue-based, Canis lupus familiaris
Method in brief: (§2)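 Crude homogenates: cAMP PDE from canine cardiac tissue, cGMP PDE from canine thoracic aorta. Value is drug concentration (μM) giving 50% inhibition. Mean of at least three determinations, ranges within ±10%.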

[5] = Inhibition of crude cAMP phosphodiesterase from canine […]; set-up: species or system Canis lupus familiaris; method in brief: as §2
Canis familiaris [6] = experiment: (§3) Percent change in left ventricle contractile force in anesthetized dogs after intravenous administration at 0.3 mg/kg; type: functional, Canis lupus familiaris, Heart left ventricle
Canis familiaris [7] = experiment: Percent change in mean arterial blood pressure after intravenous administration in anesthetized dogs at 0.1 mg/kg; type: functional, Canis lupus familiaris
Canis familiaris [8] = experiment: (§4) Percent change in left ventricle contractile force in anesthetized dogs after intravenous administration at 1.0 mg/kg; type: functional, Canis lupus familiaris, Heart left ventricle
Canis familiaris [9] = experiment: Percent change in heart rate after intravenous administration in anesthetized dogs at 1.0 mg/kg; type: functional, Canis lupus familiaris
Canis familiaris [10] = experiment: Percent change in heart rate after intravenous administration in anesthetized dogs at 0.3 mg/kg; type: functional, Canis lupus familiaris
Canis familiaris [11] = experiment: Percent change in heart rate after intravenous administration in anesthetized dogs at 0.1 mg/kg (NC<10%); type: functional, organism-based; set-up: dose 0.1 mg/kg; settings: Canis lupus familiaris
Canis familiaris [12] = experiment: Percent change in left ventricle contractile force in anesthetized dogs after intravenous administration at 0.1 mg/kg; type: functional, Canis lupus familiaris, Heart left ventricle
Canis familiaris [13] = experiment: (§5) Percent change in mean arterial blood pressure after intravenous administration in anesthetized dogs at 0.3 mg/kg; type: functional, Canis lupus familiaris
Canis familiaris [14] = experiment: (§6) Percent change in mean arterial blood pressure after intravenous administration in anesthetized dogs at 1.0 mg/kg; type: functional, Canis lupus familiaris
[15] = Inhibition of crude cAMP phosphodiesterase from canine […] (NR = no effect at 100 ug); set-up: species or system Canis lupus familiaris
Method in brief: (§7)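 Crude PDEs from canine tissue homogenates: cAMP enzyme from cardiac tissue, cGMP enzyme from thoracic aorta. Value is drug concentration (μM) causing 50% inhibition. Mean of at least three determinations, ranges within ±10%.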

Canis familiaris [16] = experiment: as §4; type: functional, Canis lupus familiaris, Heart left ventricle; remark: listed apart in the source
Method in brief: (§8)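 Anesthetized dogs, drug given intravenously at the stated dose. Percent change recorded in LV dP/dt (contractile force), heart rate and mean arterial pressure. Mean of at least four determinations; LV dP/dt ranges within ±10%.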

Mustela putorius furo = organism: Mustela putorius furo; experiment: In vitro increase in contractile force in ferret papillary muscle strips (NR = not reached at 100 ug); type: functional, tissue-based; settings: Muscle tissue
Method in brief: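 Ferret papillary muscle contractile force measured in vitro; value is drug concentration (μM) giving a 20% rise in contractile force. Inotropic effect also tested with 1 μM propranolol coadministered. Mean of at least two determinations, ranges within ±10%.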

Canis familiaris [17] = experiment: Percent change heart rate after intravenous administration in anesthetized dogs at 0.3 mg/kg (NC<10%); type: functional, Canis lupus familiaris; method in brief: as §8
Canis familiaris [18] = experiment: Percent change in mean arterial blood pressure after intravenous administration in anesthetized dogs at 3.0 mg/kg; type: functional, Canis lupus familiaris; method in brief: as §8
Canis familiaris [19] = experiment: Percent change in heart rate after intravenous administration in anesthetized dogs at 3.0 mg/kg (NC<10%); type: functional, Canis lupus familiaris; method in brief: as §8
[20] = Inhibition of crude cGMP phosphodiesterase from canine thoracic aorta (NR = no effect at 100 ug); type: tissue-based, Canis lupus familiaris; method in brief: as §7
Canis familiaris [21] = experiment: as §6; type: functional, Canis lupus familiaris; method in brief: as §8; remark: listed apart in the source
Canis familiaris [22] = experiment: Percent change in left ventricle contractile force in anesthetized dogs after intravenous administration at 3.0 mg/kg; type: functional, Canis lupus familiaris, Heart left ventricle; method in brief: as §8
Canis familiaris [23] = experiment: as §3; type: functional, Canis lupus familiaris, Heart left ventricle; method in brief: as §8; remark: listed apart in the source
Canis familiaris [24] = experiment: as §5; type: functional, Canis lupus familiaris; method in brief: as §8; remark: listed apart in the source
Canis familiaris [25] = experiment: Percent change heart rate after intravenous administration in anesthetized dogs at 1.0 mg/kg; type: functional, Canis lupus familiaris; method in brief: as §8
Canis familiaris [26] = experiment: Percent change in mean arterial blood pressure after intravenous administration in anesthetized dogs at 0.1 mg/kg (NC<10%); type: functional, Canis lupus familiaris
Canis familiaris [27] = experiment: Percent change heart rate after intravenous administration in anesthetized dogs at 0.1 mg/kg; type: functional, Canis lupus familiaris
Canis familiaris [28] = experiment: Percent change in mean arterial blood pressure after intravenous administration in anesthetized dogs at 1.0 mg/kg (NC<10%); type: functional, Canis lupus familiaris
[29] = Inhibition of crude cAMP phosphodiesterase from canine […] (NR = no effect at 100 uM); set-up: species or system Canis lupus familiaris; method in brief: as §2

Structure (SMILES)	EC50 (Canis familiaris [1]) [µM]	EC50 (Canis familiaris [3]) [µM]	IC50 [4] [µM]	IC50 [5] [µM]	CFC20 [2] [µM]	further results
Cc1ncc2c(O)nc3ccc(-n4ccnc4)cc3n12	2.8	30	19	8	2	
Oc1nc2ccc(-n3ccnc3)cc2n2ccnc12	3.1	28	13	6	3.1	
CCc1ncc2c(O)nc3cccnc3n12	0.5	0.3	7	1	0.1	Delta (Canis familiaris [6]): 40%; Delta (Canis familiaris [7]): -17%; Delta (Canis familiaris [8]): 76%; Delta (Canis familiaris [9]): 50%; Delta (Canis familiaris [10]): 30%; Delta (Canis familiaris [11]): <10% change from control; Delta (Canis familiaris [12]): 31%; Delta (Canis familiaris [13]): -25%; Delta (Canis familiaris [14]): -40%
O=[N+]([O-])OCC(CO[N+](=O)[O-])O[N+](=O)[O-] [NITROGLYCERIN]	0.007	0.01				IC50 [15]: Not Active; Delta (Canis familiaris [16]): -14%; CFC20 (Mustela putorius furo): inactive; Delta (Canis familiaris [17]): <10%; Delta (Canis familiaris [18]): -39%; Delta (Canis familiaris [19]): <10%; IC50 [20]: Not Active; Delta (Canis familiaris [21]): -30%; Delta (Canis familiaris [22]): -17%; Delta (Canis familiaris [23]): -9%; Delta (Canis familiaris [24]): -20%; Delta (Canis familiaris [25]): <10%
CC(C)Cn1c(=O)n(C)c(=O)c2nc[nH]c21 [ISOBUTYLMETHYLXANTHINE]	1	5.5	28	20	1.5	Delta (Canis familiaris [16]): 69%; Delta (Canis familiaris [26]): <10%; Delta (Canis familiaris [27]): 17%; Delta (Canis familiaris [10]): 32%; Delta (Canis familiaris [28]): <10%; Delta (Canis familiaris [21]): -18%; Delta (Canis familiaris [23]): 41%; Delta (Canis familiaris [12]): 25%; Delta (Canis familiaris [25]): 45%
CCc1nc(C)c2c(=O)n(C)c3ccccc3n12	3.8	12	17	18	2.3	

Continued by falling IC50 [4], values first:

EC50 (Canis familiaris [1]) [µM]	EC50 (Canis familiaris [3]) [µM]	IC50 [4] [µM]	IC50 [5] [µM]	Structure (SMILES)	CFC20 [2] [µM]	further results
		44	49	Oc1nc2ccccc2n2ccnc12	10	
23	59	14		CCc1nccn1-c1ncnc2c1nc(O)c1cnc(CC)n12		IC50 [29]: Not reached
0.3	5.3	3	2	CCc1ncc2c(O)nc3ccc(-n4ccnc4)cc3n12	1.2	
0.05	0.7	0.9	0.8	CCc1nc(C)c2c(O)nc3ccc(N4CCOCC4)cc3n12	0.5	
0.1	0.5	0.3	0.4	CCc1nc(C)cn1-c1ccc2nc(O)c3c(C)nc(CC)n3c2c1	1	
